Measured values: ChEMBL document CHEMBL3044632, “Synthesis, crystal structure, and biological activity of 4-methyl-1,2,3-thiadiazole-containing 1,2,4-triazolo[3,4-b][1,3,4]thiadiazoles” (J Agric Food Chem, 2010)

Legend:
Nicotiana tabacum = assay: Phytotoxicity against Nicotiana tabacum (tobacco) plant at 50 to 500 ug/mL; format: organism-based; settings: in vivo
Tobacco mosaic virus [1] = assay: Antiviral activity against Tobacco mosaic virus (TMV) infected leaves assessed as viral inhibition at 50 ug/mL at 25 degC for 72 hr; format: functional
Summary of the method: (§1)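 Systemic acquired resistance induction was assayed in a tobacco–TMV system. The antivirus inhibition ratio was calculated from the average number of viral lesions on inoculated leaves, relative to the corresponding control.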

Rhizoctonia solani = assay: Fungicide activity against Rhizoctonia solani Kuhn assessed as growth inhibition at 50 ug/mL at 24 to 26 degC measured after 2 days; format: functional; settings: 48 h, read-out: GI
Puccinia triticina = assay: Fungicide activity against Puccinia triticina assessed as growth inhibition at 50 ug/mL at 24 to 26 degC measured after 2 days; format: functional; settings: 48 h, read-out: GI
Thanatephorus cucumeris = assay: Fungicide activity against Thanatephorus cucumeris assessed as growth inhibition at 50 ug/mL at 24 to 26 degC measured after 2 days; format: functional; settings: 48 h, read-out: GI
[2] = system: Botryosphaeria berengeriana; assay: Fungicide activity against Botryosphaeria berengeriana assessed as growth inhibition at 50 ug/mL at 24 to 26 degC measured after 2 days; format: functional; settings: 48 h, read-out: GI
Phytophthora infestans = assay: Fungicide activity against Phytophthora infestans assessed as growth inhibition at 50 ug/mL at 24 to 26 degC measured after 2 days; format: functional; settings: 48 h, read-out: GI
Fusarium oxysporum = assay: Fungicide activity against Fusarium oxysporum assessed as growth inhibition at 50 ug/mL at 24 to 26 degC measured after 2 days; format: functional; settings: 48 h, read-out: GI
Colletotrichum lagenaria = assay: Fungicide activity against Colletotrichum lagenaria assessed as growth inhibition at 50 ug/mL at 24 to 26 degC measured after 2 days; format: functional; settings: 48 h, read-out: GI
Cercospora beticola = assay: Fungicide activity against Cercospora beticola assessed as growth inhibition at 50 ug/mL at 24 to 26 degC measured after 2 days; format: functional; settings: 48 h, read-out: GI
Mycosphaerella arachidis = assay: Fungicide activity against Mycosphaerella arachidis assessed as growth inhibition at 50 ug/mL at 24 to 26 degC measured after 2 days; format: functional; settings: 48 h, read-out: GI
Alternaria solani = assay: Fungicide activity against Alternaria solani assessed as growth inhibition at 50 ug/mL at 24 to 26 degC measured after 2 days; format: functional; settings: 48 h, read-out: GI
Fusarium graminearum = assay: Fungicide activity against Fusarium graminearum assessed as growth inhibition at 50 ug/mL at 24 to 26 degC measured after 2 days; format: functional; settings: 48 h, read-out: GI
Botrytis cinerea = assay: Fungicide activity against Botryotinia fuckeliana assessed as growth inhibition at 50 ug/mL at 24 to 26 degC measured after 2 days; format: functional; settings: 48 h, read-out: GI
Tobacco mosaic virus [3] = assay: Antiviral activity against Tobacco mosaic virus (TMV) infected leaves assessed as viral inhibition at 100 ug/mL at 25 degC for 72 hr; format: functional; summary of the method: as §1
Tobacco mosaic virus [4] = assay: Antiviral activity against Tobacco mosaic virus (TMV) infected leaves assessed as viral inhibition at 500 ug/mL at 25 degC for 72 hr; format: functional; summary of the method: as §1

| Structure (SMILES) | Activity (Nicotiana tabacum) | inhibition at 50 µg/mL (Tobacco mosaic virus [1]) | inhibition of growth at 50 µg/mL (Rhizoctonia solani) | inhibition of growth at 50 µg/mL (Puccinia triticina) | inhibition of growth at 50 µg/mL (Thanatephorus cucumeris) | inhibition of growth at 50 µg/mL [2] | inhibition of growth at 50 µg/mL (Phytophthora infestans) | inhibition of growth at 50 µg/mL (Fusarium oxysporum) | inhibition of growth at 50 µg/mL (Colletotrichum lagenaria) | inhibition of growth at 50 µg/mL (Cercospora beticola) | inhibition of growth at 50 µg/mL (Mycosphaerella arachidis) | inhibition of growth at 50 µg/mL (Alternaria solani) | inhibition of growth at 50 µg/mL (Fusarium graminearum) | inhibition of growth at 50 µg/mL (Botrytis cinerea) | inhibition at 100 µg/mL (Tobacco mosaic virus [3]) | inhibition at 500 µg/mL (Tobacco mosaic virus [4]) |
| --- | --- | --- | --- | --- | --- | --- | --- | --- | --- | --- | --- | --- | --- | --- | --- | --- |
| COc1ccc(C2=NN3C(c4snnc4C)=NNC3S2)cc1 (stereo not given) | Toxic | 17.9% | 11.1% | 10% | 46.4% | 7.7% | 4.8% | 44.4% | 18.2% | 0% | 7.7% | 0% | – | – | – | – |
| Cc1nnsc1C1=NNC2SC(CCl)=NN12 (stereo not given) | Toxic | 29.2% | – | – | 38.4% | 33.3% | 11.4% | 25% | 4.3% | 21.4% | 34.8% | 23.8% | 33.3% | 65.2% | – | – |
| Cc1nnsc1C1=NNC2SC(COc3ccc(Cl)cc3Cl)=NN12 (stereo not given) | Toxic | 0% | – | – | 33.3% | 23.8% | 12.1% | 3% | 19.2% | 20% | 31% | 31.3% | 12.5% | – | – | – |
| Cc1nnsc1C1=NNC2SC(/C=C/c3ccccc3)=NN12 (stereo not given) | Toxic | – | – | – | 33.3% | 40.5% | 18.2% | 9.1% | 26.9% | 13.3% | 27.6% | 31.3% | 17.5% | 81.8% | 16.7% | 27.8% |
| Cc1nnsc1C1=NNC2SC(c3ccccc3OC(F)(F)F)=NN12 (stereo not given) | Toxic | 25% | 5.6% | 0% | 35.7% | 15.4% | 0% | 86% | 45.5% | 0% | 7.7% | 4.8% | – | – | – | – |
| Cc1nnsc1C1=NNC2SC(c3cccc(F)c3)=NN12 (stereo not given) | Toxic | – | – | – | 32.8% | 54.1% | 0% | 10% | 0% | 27.3% | 23.5% | 37.1% | 40.5% | 75% | 24.2% | 30.7% |
| Cc1nnsc1C1=NNC2SC(c3cccc(OC(F)(F)F)c3)=NN12 (stereo not given) | Toxic | – | – | – | 35.2% | 25.6% | 17.8% | 18.6% | 13.8% | 35.7% | 23.1% | 23.7% | 4.8% | 68.9% | 30% | 37.5% |
| Cc1nnsc1C1=NNC2SC(c3ccc(F)cc3)=NN12 (stereo not given) | Toxic | 0% | – | – | 11.3% | 18.6% | 15.6% | 9.3% | 10.3% | 7.1% | 33.1% | 26.3% | 14.3% | 53.3% | – | – |
| Cc1nnsc1C1=NNC2SC(c3ccccc3F)=NN12 (stereo not given) | Toxic | – | – | 21.1% | 58.8% | 24.2% | 20% | 19.4% | 11.8% | 23.8% | 18.2% | 40% | – | – | 9.5% | 53.6% |
